Bioassay records: PubChem BioAssay, several laboratories
Most compounds without a hit are left out; they make up all but 1.8% or so of the library.
Autophagy HCS = autophagy modulators in MEF cells, primary screen, imaging, high-content, MEF GFP-LC3 | MEF GFP-LC3 puncta imaging; test concentration mostly 10 µM | calls only at 10 µM (by protocol) | actives 0.98% (n = 190,000) | AID 463193, 2010;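 active = percentage of spot-positive cells more than 3 SD above its plate mean, without a fluorescence outlier flag or 80% toxicity; inconclusive = no clear call, values can overlap the other calls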
Mdm2 ligase inh = MDM2-luciferase reporter signal enhancers, primary screen, MDM2 E3 ligase inhibitor project, cell-based, luminescence, 1536-well; cell-based MDM2 ubiquitination luciferase reporter, 2 h; 0 = plate control, 100 = twice control, blank-subtracted; signal enhancement, % at 5 µM; actives 0.11% (n = 210,000); AID 1230, 2008;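 active = signal enhancement of 30% or more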;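 also: luminescence tracks abundance of the self-degrading MDM2-luciferase fusion protein; higher signal means inhibition of MDM2 E3 ligase activity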
Target sequence (Q00987 whole entry, looked up, the tested form may be a part): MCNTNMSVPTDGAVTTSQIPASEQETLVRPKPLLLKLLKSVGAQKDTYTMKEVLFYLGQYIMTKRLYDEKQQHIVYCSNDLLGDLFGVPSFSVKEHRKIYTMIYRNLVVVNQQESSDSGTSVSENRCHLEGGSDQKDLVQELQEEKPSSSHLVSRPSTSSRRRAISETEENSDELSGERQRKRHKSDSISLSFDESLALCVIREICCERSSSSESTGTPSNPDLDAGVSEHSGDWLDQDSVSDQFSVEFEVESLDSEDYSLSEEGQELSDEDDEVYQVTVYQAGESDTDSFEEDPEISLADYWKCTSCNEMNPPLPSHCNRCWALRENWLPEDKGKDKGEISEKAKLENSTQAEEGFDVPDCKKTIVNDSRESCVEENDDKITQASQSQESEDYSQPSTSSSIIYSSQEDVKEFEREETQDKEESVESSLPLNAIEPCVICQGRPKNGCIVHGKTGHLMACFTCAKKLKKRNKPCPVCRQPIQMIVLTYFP
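Assay system: stable mammalian line carrying autodegrading MDM2–luciferase fusion reporter; Input: 2000 cells in each well; Compound dosing: single-point 5 µM; Schedule: 2 h compound exposure at 37 °C; Signal: SteadyLite luciferase luminescence after 15 min room-temperature reagent incubation; Evaluation: % luminescence enhancement versus blank-corrected plate control mean; Benchmarks: plate controls and plate blanks.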
Dynein transport = inhibitors of GR-EGFP nuclear translocation, primary screen, dynein cargo transport inhibitor project, imaging, high-content, 3617.4 mouse cells; test concentration mostly 20 µM; stimulated with dexamethasone, 1 µM; stronger effect = lower value; z-score, hits read low; actives 0.47% (n = 220,000);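 active = plate z-score of nuclear minus cytoplasmic receptor signal below a set negative limit, without overly bright fluorescence or cell loss, cut at about -3.5 in these data, passing the limit was not always enough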;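 also: z-score of nuclear minus cytoplasmic ring GR-EGFP intensity difference per well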
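Also added: dexamethasone, 1.0 µM final. Medium: tet-free, stripped-serum medium. Detection: fixed, Hoechst-stained cells imaged at 10x for EGFP. Read-out: nuclear-to-cytoplasmic GR-EGFP distribution per well. Times: induction 48 h, compound 1 h, agonist 30 min.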
TNF death inh = inhibitors of TNF-alpha triggered necroptosis, primary screen, cell-based, Jurkat FADD-/-, single concentration. activation (protection from cell death), % at 10 µM. actives 0.068% (n = 220,000). Jurkat FADD-/- TNF necroptosis rescue, ATP luminescence, 24 h; 0 = TNF only, 100 = no-TNF cells;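 active = activation, meaning protection from cell death, of at least 50% relative to plate controls; inactive = activation below 50%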;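 also: necroptosis triggered by 40 ng/mL TNF-alpha added together with compound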
L929 necroptosis = inhibitors of zVAD-triggered necroptosis, primary screen, L929 cells; L929 zVAD necroptosis rescue, ATP luminescence, 24 h; with zVAD 60 µM; viability rescue, % at 10 µM; actives 0.38% (n = 220,000);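 active = activation, scaled between plate controls, above about 75%, limit read from the data; inactive = activation under that limit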
zVAD death conf = inhibitors of zVAD-triggered necroptosis in L929, confirmation, L929 cells, duplicate runs | activation (protection from necroptosis), % at 10 µM | shares compounds with L929 necroptosis | L929 zVAD-induced necroptosis rescue, ATP luminescence, 24 h | actives 16% (n = 760);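 active = mean protection from necroptosis of at least 50% over duplicate tests; inactive = mean protection below 50%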
Dynein confirm = dynein cargo transport inhibitors, GR-EGFP translocation, confirmation, imaging, high-content imaging, GR-EGFP cells; shares compounds with Dynein transport; 3617.4 GR-EGFP nuclear translocation imaging, dexamethasone-induced; calls only at 20 µM; actives 69% (n = 1,000);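 active = inhibition of receptor movement into the nucleus at or above a set limit in both runs, with normal cell brightness and cell count; inconclusive = limit reached in only one run, brightness and count normal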;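 also: dexamethasone at 1 µM final in well for 30 min; nuclear minus cytoplasmic GR-EGFP mean intensity difference in channel 2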
Numbers stand for hits; 0 = inactive; ? = inconclusive; - = no result given; + = active, no number.

SMILES | Autophagy HCS | Mdm2 ligase inh | Dynein transport | TNF death inh | L929 necroptosis | Dynein confirm | others
Cc1nc([N+](=O)[O-])c(Br)n1Cc1ccccc1 | - | 0 | -5.87 | 0 | 0 | +
CC(C)OC(=O)c1sc2nc(-c3ccccc3)ccc2c1N | 0 | 0 | 0 | 0 | 0 | -
O=C(Oc1ccc(OC(=O)C2CCC2)cc1)C1CCC1 | 0 | 0 | 0 | 0 | 0 | -
COc1ccc(-c2c(C#N)c(N)nc3sc(C(=O)c4ccccc4)c(N)c23)cc1 | 0 | 0 | 0 | 0 | 0 | 0
COc1ccc(-n2nc(C#N)c(Cl)cc2=O)cc1 | 0 | 0 | -5.9 | 0 | 0 | +
S=c1[nH]ccn1-c1cccc(Cl)c1 | 0 | 0 | 0 | 0 | 0 | -
Cc1ccc(C(=O)N/C(=C\c2ccc(-c3ccc(Cl)cc3)o2)C(=O)NCCCN(C)C)cc1 | 0 | 0 | -4.3 | 0 | 0 | 0
COC(=O)c1ccc(NC(=O)NC2CCCCC2)cc1 | 0 | 0 | 0 | 0 | 0 | -
O=C(CCl)N(C/C=C/c1ccccc1)c1ccc2c(c1)OCCO2 | 0 | 0 | -3.95 | 0 | 0 | +
O=C(NC1CCCC1)C(c1ccc(Cl)cc1)N(Cc1ccc(F)cc1)C(=O)CCl (stereo unspecified) | 0 | 0 | -5.3 | 0 | 0 | +
Cc1nc([N+](=O)[O-])c(Br)n1CC(=O)c1cccc([N+](=O)[O-])c1 | 0 | 0 | -5.48 | 0 | 0 | +
Cc1nc2ccc(C(=O)N3c4ccccc4CC3C)cc2s1 (stereo unspecified) | 0 | 0 | 0 | 0 | 0 | -
C=C1C(=O)[C@@]23[C@H](O)C[C@@H]4C(C)(C)CC[C@H](O)[C@@]4(C)[C@@H]2CC[C@@H]1[C@H]3O | 0 | - | -5.46 | 0 | 121.2 | + | zVAD death conf=78.1
CCCCCCN1C=CC(=C/C=C(\C#N)C(=O)OCC)C=C1 | + | 0 | 0 | 0 | 0 | ?
O=c1c2ccccc2sn1-c1ccccc1 | 0 | 0 | -5.2 | 0 | 0 | +
O=C(Cc1cccs1)Nc1nc(-c2ccc(F)cc2F)cs1 | 0 | 0 | -3.52 | 0 | 0 | 0
CC(=O)/C(=C/c1ccccc1)C(=O)Nc1ccccc1C | 0 | 0 | -6.71 | 0 | 0 | +
O=c1cc(-c2ccccc2)oc2ccc(O)cc12 | - | 0 | 0 | 0 | 0 | -
COc1ccc(Nc2ccccc2N)cc1 | 0 | 0 | -5.13 | 0 | 91.6 | 0 | zVAD death conf=0
O=C(CCl)Nc1cc(-c2ccccc2)nn1-c1ccccc1 | + | 0 | -4.8 | 0 | 0 | +
O=C(O)c1nn(CCSc2ccccc2F)c(=O)c2ccccc12 | - | 0 | 0 | 0 | 0 | -
CC(C)(C)NC(=O)NC(=O)COC(=O)CCC1CCCC1 | - | - | 0 | 0 | 0 | -
COc1ccc2[nH]c(=O)c(CN(c3ccc(C)c(C)c3)S(C)(=O)=O)cc2c1 | 0 | 0 | 0 | 0 | 0 | -
O=c1c(Cl)nc2cc(Cl)ccc2n1CCNc1ncc(C(F)(F)F)cc1Cl | + | 0 | -4.49 | 0 | 0 | 0
CCN(Cc1ccccc1)C(=O)COC(=O)Cn1cnc2ccccc21 | 0 | 0 | 0 | 0 | 0 | -
SMILES | Autophagy HCS | Mdm2 ligase inh | Dynein transport | TNF death inh | L929 necroptosis | Dynein confirm | others
Clc1ccc(N=c2ssnc2Cl)nc1 | 0 | 0 | -3.53 | 0 | 0 | 0
CCCn1c(O)c(N=N)c2ccccc21 | 0 | 0 | 0 | 0 | 0 | -
CC(C)(C)SCCNS(=O)(=O)c1ccc(C#N)cc1 | - | 0 | 0 | 0 | 0 | -
COC(=O)c1nn(-c2ccc(OC)cc2)c(=O)cc1O | 0 | 0 | 0 | 0 | 0 | -
ClC1=C(Cl)C(Cl)=C(Cl)C1=C/C=C/c1ccccc1 | - | 0 | -4.08 | 0 | 112.2 | 0 | zVAD death conf=0
Cc1cc(C)c2c(=O)n(CC(=O)NCCCN3CCN(c4ccccc4F)CC3)sc2n1 | 0 | 0 | -7.9 | 0 | 0 | +
CC1C/C(=C/c2ccco2)C(=O)/C(=C/c2ccco2)C1 (stereo unspecified) | 0 | 0 | 0 | 0 | 0 | +
O=[N+]([O-])C(/C=C(\Cl)[N+](=O)[O-])=C(N1CCCCC1)N1CCCCC1 | 0 | 0 | 0 | 0 | 0 | -
CN(C)c1ccc(/C=C2\N=C(c3ccc(Cl)c([N+](=O)[O-])c3)NC2=O)cc1 | 0 | 0 | 0 | 0 | 0 | +
Cc1[nH]c2ccccc2c1CN1CCc2ccccc2C1 | 0 | 0 | -3.8 | 0 | 0 | 0
O=C(NCCCCc1ccccc1)c1ccccc1Cl | 0 | 0 | 0 | 0 | 0 | -
COc1cc(CNC(C)C)c(Br)cc1OC1CCCC1 | 0 | 0 | 0 | 0 | 0 | -
COC(=O)c1cnc(NNS(=O)(=O)c2ccc(C(F)(F)F)cc2)nc1C(F)(F)F | - | 0 | 0 | 0 | 0 | -
CC(=O)c1sc2nc(-c3cccs3)cc(C(F)(F)F)c2c1N | + | 0 | 0 | 0 | 0 | +
O=C(Oc1ccc([N+](=O)[O-])cc1)c1cc(-c2ccccc2)nc2ccccc12 | 0 | 0 | 0 | 0 | 0 | -
Cc1ccc(N2C(=O)CC(Sc3ncn[nH]3)C2=O)cc1C (stereo unspecified) | 0 | 0 | -5.96 | 0 | 0 | 0
Nc1c(C(=O)C2CC2)sc2nc(-c3ccccc3)cc(C(F)(F)F)c12 | ? | 0 | 0 | 0 | 0 | 0
Cc1nc([N+](=O)[O-])c(Sc2nc3ccc([N+](=O)[O-])cc3[nH]2)n1Cc1ccccc1 | 0 | 0 | 0 | 0 | 0 | -
COc1ccc(CCNS(=O)(=O)c2ccc(N3CCCC3=O)cc2)cc1 | 0 | 0 | 0 | 0 | 0 | -
CCNc1nc(OC)nc(Oc2ccc(C(=O)OC)cc2)n1 | 0 | 0 | 0 | 0 | 0 | -
Cc1ccc(C(C[N+](=O)[O-])Sc2ccc(N)cc2)cc1 (stereo unspecified) | - | 0 | -6.69 | 0 | 0 | +
CN(C)c1nc(C=C(C#N)C#N)c(Cl)n1-c1ccc(F)cc1 | 0 | 0 | -6.64 | 0 | 0 | +
COc1ccc(NC2CC(=O)N(c3cc([N+](=O)[O-])ccc3C)C2=O)cc1 (stereo unspecified) | 0 | 0 | 0 | 0 | 0 | -
N#Cc1cccc(NC(=O)CSc2ccc3c4c(cccc24)C(=O)c2ccccc2-3)c1 | + | 0 | 0 | 0 | 0 | +
